ChEMBL document CHEMBL4138211, “Regio- and stereoselective synthesis of dispirooxindole-pyrrolocarbazole hybrids via 1,3-dipolar cycloaddition reactions: Cytotoxic activity and SAR studies” (Eur J Med Chem, 2018)
Activity calls are given as the source filed them. No cut-off for these calls is given here.

Key:
MCF7 [1] = test: Antiproliferative activity against human MCF7 cells after 48 hrs by MTT assay; type: functional, cell-based; conditions: for IC50: MCF7, 48 h
How it was run: (§1)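 Cells grown 1×10⁴/well for 48 h to about 75% confluence. Medium then replaced with fresh medium containing serially diluted compounds, followed by a further 48 h. MTT added for 4 h at 37 °C and formazan dissolved in DMSO for 10 min. OD read at 620 nm. IC50 taken from the viability–concentration survival curve. Three independent experiments, each in triplicate.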

A549 [2] = test: Antiproliferative activity against human A549 cells after 48 hrs by MTT assay; type: functional, cell-based; conditions: for IC50: A549, 48 h; how it was run: as §1
MCF7 [3] = test: Induction of apoptosis in human MCF7 cells assessed as cell shrinkage after 24 hrs by brightfield inverted light microscopic analysis; type: functional, cell-based
MCF7 [4] = test: Induction of apoptosis in human MCF7 cells assessed as membrane blebbing after 24 hrs by brightfield inverted light microscopic analysis; type: functional, cell-based
MCF7 [5] = test: Induction of apoptosis in human MCF7 cells assessed as formation of floating cells after 24 hrs by brightfield inverted light microscopic analysis; type: functional, cell-based
A549 [6] = test: Induction of apoptosis in human A549 cells assessed as cell shrinkage after 24 hrs by brightfield inverted light microscopic analysis; type: functional, cell-based
A549 [7] = test: Induction of apoptosis in human A549 cells assessed as membrane blebbing after 24 hrs by brightfield inverted light microscopic analysis; type: functional, cell-based
A549 [8] = test: Induction of apoptosis in human A549 cells assessed as formation of floating cells after 24 hrs by brightfield inverted light microscopic analysis; type: functional, cell-based
MCF7 [9] = test: Induction of apoptosis in human MCF7 cells assessed as nuclear fragmentation after 24 hrs by DAPI staining-based fluorescence microscopic analysis; type: functional, cell-based
How it was run: (§2)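 Cells plated on glass coverslips and treated for 24 h, then fixed. Permeabilised with 0.2% Triton X-100 for 10 min at room temperature. DAPI applied for 3 min under a coverslip. Nuclei inspected by fluorescence microscopy for condensed chromatin and fragmentation, against untreated cells.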

MCF7 [10] = test: Induction of apoptosis in human MCF7 cells assessed as chromatin condensation after 24 hrs by DAPI staining-based fluorescence microscopic analysis; type: functional, cell-based; how it was run: as §2
A549 [11] = test: Induction of apoptosis in human A549 cells assessed as nuclear fragmentation after 24 hrs by DAPI staining-based fluorescence microscopic analysis; type: functional, cell-based; how it was run: as §2
MCF7 [12] = test: Induction of apoptosis in human MCF7 cells by acridine orange/ethidium bromide staining-based fluorescence microscopic analysis; type: functional, cell-based
How it was run: (§3)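 Treated cells collected and washed in PBS (pH 7.2). Stained with a 1:1 AO/EtBr mixture (each dye […] in water) and held 2 min. Washed twice in PBS and viewed by fluorescence microscopy at 400× with 480 nm excitation. Green intact-membrane cells distinguished from orange/red membrane-damaged cells.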

MCF7 [13] = test: Induction of apoptosis in human MCF7 cells assessed as nuclear condensation by acridine orange/ethidium bromide staining-based fluorescence microscopic analysis; type: functional, cell-based; how it was run: as §3
MCF7 [14] = test: Induction of apoptosis in human MCF7 cells assessed as damaged cell membranes by acridine orange/ethidium bromide staining-based fluorescence microscopic analysis; type: functional; how it was run: as §3
A549 [15] = test: Induction of apoptosis in human A549 cells by acridine orange/ethidium bromide staining-based fluorescence microscopic analysis; type: functional, cell-based; how it was run: as §3

Row | Structure (SMILES) | Activity (MCF7 [1]) | IC50 (MCF7 [1]) [µM] | Activity (A549 [2]) | IC50 (A549 [2]) [µM] | Activity (MCF7 [3]) | Activity (MCF7 [4]) | Activity (MCF7 [5]) | Activity (A549 [6]) | Activity (A549 [7]) | Activity (A549 [8]) | Activity (MCF7 [9]) | Activity (MCF7 [10]) | Activity (A549 [11]) | Activity (MCF7 [12]) | Activity (MCF7 [13]) | Activity (MCF7 [14]) | Activity (A549 [15])
1 | Cc1ccc2[nH]c3c(c2c1)CC[C@]1(C3=O)[C@@H](c2ccccc2)[C@@H](c2ccccc2)N[C@@]12C(=O)Nc1ccccc12 | Dose-dependent effect | 19 | Dose-dependent effect | 18 | inactive | inactive | inactive | inactive | inactive | inactive | Active | Active | inactive | inactive | inactive | inactive | inactive
2 | O=C1Nc2ccccc2[C@]12N[C@H](c1ccccc1)[C@H](c1ccccc1)[C@@]21CCc2c([nH]c3ccc(Cl)cc23)C1=O | Dose-dependent effect | 18 | Dose-dependent effect | 15 | inactive | inactive | inactive | inactive | inactive | inactive | Active | Active | inactive | inactive | inactive | inactive | inactive
3 | COc1ccc([C@H]2[C@@H](c3ccccc3)N[C@@]3(C(=O)Nc4ccccc43)[C@]23CCc2c([nH]c4ccc(C)cc24)C3=O)cc1 | Dose-dependent effect | 18 | Dose-dependent effect | 20 | inactive | inactive | inactive | inactive | inactive | inactive | Active | Active | inactive | inactive | inactive | inactive | inactive
4 | COc1ccc([C@H]2[C@@H](c3ccccc3)N[C@@]3(C(=O)Nc4ccccc43)[C@]23CCc2c([nH]c4ccc(Cl)cc24)C3=O)cc1 | Dose-dependent effect | 19 | Dose-dependent effect | 18 | inactive | inactive | inactive | inactive | inactive | inactive | Active | Active | inactive | inactive | inactive | inactive | inactive
5 | Cc1ccc2[nH]c3c(c2c1)CC[C@]1(C3=O)[C@@H](c2cccs2)[C@@H](c2ccccc2)N[C@@]12C(=O)Nc1ccccc12 | Dose-dependent effect | 14 | Dose-dependent effect | 15 | Dose-dependent effect | Dose-dependent effect | Dose-dependent effect | Dose-dependent effect | Dose-dependent effect | Dose-dependent effect | Active |  | Active | Active | Active | Active | Active
6 | O=C1Nc2ccccc2[C@]12N[C@H](c1ccccc1)[C@H](c1cccs1)[C@@]21CCc2c([nH]c3ccccc23)C1=O | Dose-dependent effect | 15 | Dose-dependent effect | 16 | inactive | inactive | inactive | inactive | inactive | inactive | Active |  | inactive | inactive | inactive | inactive | Active
7 | O=C1Nc2ccccc2[C@]12N[C@H](c1ccccc1)[C@H](c1ccccc1)[C@@]21CCc2c([nH]c3ccccc23)C1=O | Dose-dependent effect | 15 | Dose-dependent effect | 17 | inactive | inactive | inactive | inactive | inactive | inactive | Active |  | inactive | inactive | inactive | inactive | inactive
8 | COc1ccc([C@H]2[C@@H](c3ccccc3)N[C@@]3(C(=O)Nc4ccccc43)[C@]23CCc2c([nH]c4ccccc24)C3=O)cc1 | Dose-dependent effect | 17 | Dose-dependent effect | 21 |  |  |  |  |  |  |  |  |  |  |  |  | 
